Bioassay records from PubChem BioAssay.
Rows were chosen to be rich in hits. Some 4.6% of all compounds tested hit in one or more screens of this group.
STAT1 activator: increases IFN-gamma driven STAT1 reporter signal | activation (% of control), % at 5.5 µM | 200,000 tested, 2.6% active | NIH 3T3 STAT1-luciferase reporter, luminescence; 100% = IFN-gamma alone, no compound | AID 932;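 active = activation above the screen-wide mean activation plus 3 SD, cut at about 130% in these data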;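 note: raw ratio to IFN-gamma control signal so 100% means no change and 0% no light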
MDM2 E3 inh: blocks human Mdm2 ubiquitin ligase activity. cell-based MDM2 ubiquitination luciferase reporter, 2 h; 0 = plate control, 100 = twice control, blank-subtracted. signal enhancement, % at 5 µM. 210,000 tested, 0.11% active. AID 1230;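 active = signal enhancement of 30% or more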;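 note: luminescence tracks abundance of the self-degrading MDM2-luciferase fusion protein; higher signal means inhibition of MDM2 E3 ligase activity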
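Material: stable MDM2–luciferase fusion reporter cells / Quantity: 2000 cells/well / Dosing: single 5 µM compound dose, 0.2% final DMSO / Buffer or medium: DMEM / Schedule: 4 h cell settling then 2 h compound exposure, 37 °C / Detection: luminescence with SteadyLite reagent, 15 min at room temperature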
NF-kB expr up: NF-kB expression increase, human neuronal cells; NF-kB reporter expression; hits give high values; fold change at 12.5 µM; 190,000 tested, 1.6% active; AID 1239; in the data active = fold change above about 3.3
Wee1 stabilizer: inhibitors of human Wee1 degradation | P30291 | HeLa Luc-Wee1K328M stability, luciferase luminescence; 100% = proteasome inhibitor MG132 effect | reporter increase, % at 5 µM | 220,000 tested, 1.2% active;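 active = activation above the mean of all tested compounds plus 3 SD, set per screening run, cut at about 8.8% in these data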;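 note: cells exposed to compound for 20 h before luminescence read; 0% = DMSO alone and 100% = MG132 at 30 µM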
Target sequence (P30291 whole entry K328M): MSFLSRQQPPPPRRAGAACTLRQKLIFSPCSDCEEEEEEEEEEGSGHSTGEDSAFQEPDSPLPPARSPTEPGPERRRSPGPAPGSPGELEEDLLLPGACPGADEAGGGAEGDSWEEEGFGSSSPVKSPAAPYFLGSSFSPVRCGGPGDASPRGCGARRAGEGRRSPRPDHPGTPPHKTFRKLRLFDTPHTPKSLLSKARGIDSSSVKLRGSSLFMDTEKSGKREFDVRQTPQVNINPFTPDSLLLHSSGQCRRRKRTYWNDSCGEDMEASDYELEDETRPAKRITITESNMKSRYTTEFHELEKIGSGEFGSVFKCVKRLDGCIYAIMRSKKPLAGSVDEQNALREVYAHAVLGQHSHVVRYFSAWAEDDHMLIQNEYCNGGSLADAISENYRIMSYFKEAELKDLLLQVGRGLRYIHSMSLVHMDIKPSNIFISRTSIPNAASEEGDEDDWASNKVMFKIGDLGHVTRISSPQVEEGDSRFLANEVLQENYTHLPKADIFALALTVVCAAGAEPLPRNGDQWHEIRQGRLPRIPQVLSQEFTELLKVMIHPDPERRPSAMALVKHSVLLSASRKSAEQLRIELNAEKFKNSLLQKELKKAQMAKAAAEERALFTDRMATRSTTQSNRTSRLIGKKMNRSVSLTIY
p97 ATPase inh: inhibitors of human p97 ATPase. P55072. recombinant p97 ATPase, Kinase-Glo ATP luminescence, 3 h. inhibition, % at 8 µM. 220,000 tested, 0.42% active. AID 1481; in the data active = inhibition above about 15%;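 note: 0% = DMSO vehicle and 100% = wells lacking enzyme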
APP 5'UTR act: APP 5'UTR luciferase reporter activation; SH-SY5Y APP 5'UTR luciferase reporter, luminescence; zero percent = DMSO vehicle wells; activation, % at 2 µM; 190,000 tested, 1% active; AID 1276;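 active = activation above a set limit, based on mean plus 3 SD of controls, cut at about 140% in these data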
The depositor's hits bear a star; nt = no result shown.

SMILES	STAT1 activator	MDM2 E3 inh	NF-kB expr up	Wee1 stabilizer	p97 ATPase inh	APP 5'UTR act
O=C(COc1ccccc1Cl)Nc1ccc2c(c1)OCCO2	115.7	-16.9	2.78	-1.2	-0.3	189.5*
COc1cccc(NC(=O)Nc2cc(C(=O)O)ccc2C)c1	101.1	12.8	1	-0.8	4.9	-9.0
c1cnc2nc(-c3ccc4c(c3)OCO4)cn2c1	135.6*	-22.1	2.18	-0.2	-4.9	62.2
O=C(Nc1cnc2ccccc2c1)c1cccnc1	134.5*	-43.5	3.61*	-1.1	3.1	106.3
CCOc1cccc2cc(-c3csc(NC(=O)CCC(=O)NCCN4CCCCC4C)n3)c(=O)oc12 (stereo not drawn)	144.8*	-20.6	6.82*	2.0	1.9	177.9*
O=C(COc1ccccc1)N1CCc2ccccc21	133.6*	-15.8	2.35	1.9	-3.5	77.5
CN(C)c1ccc(C(=O)c2ccc(N(C)C)c3ccccc23)cc1	139.2*	19.3	5.23*	1.9	-3.3	-95.4
COc1ccccc1-c1noc(-c2ccco2)n1	131.3*	-14.4	2.58	-1.2	-1.7	117.6
CCCC(=O)Nc1ccc(NC(=O)c2ccccc2OC)cn1	96.2	1.9	1	2.1	-0.1	9.3
COC(=O)c1ccc(NC(=O)CCN2CCCCC2)cc1	93.2	-0.7	1.06	-2.6	-5.6	31.1
O=C(Nc1cccnc1)c1ccc(NC(=O)c2ccco2)cc1	105.9	-1.5	0.78	3.8	-1.3	16.8
COc1ccc(/C=C/C(=O)c2ccc3c(c2)OCO3)c(OC)c1	129.3*	-8.1	3.16	28.7*	-2.8	152.5*
CSc1ccc(/C=N/Nc2cccc(C(=O)O)c2)cc1	40.7	-78.9	18.3*	3.7	1.1	-8.5
CCCNC(=O)C12CCC(C)(c3nc4cc(C)c(C)cc4nc31)C2(C)C (stereo not drawn)	94.4	-2.4	1.14	-2.1	-3.6	-14.1
CCOc1ccc(NC(=S)Nc2ccc(OCC)cc2)cc1	96.7	3.9	0.92	2.7	3.1	0.3
Cc1cc(C(=O)N2CCCC(C(=O)c3cc(F)ccc3F)C2)c(C)o1 (stereo not drawn)	100.2	2.0	nt	0.9	2.6	-0.4
Cc1ccc(/C=N\Nc2nc3ccc(Cl)cc3[nH]2)o1	136.3*	-18.2	3.73*	2.7	-0.6	73.4
O=C(N/N=C/c1ccc(OC(=O)c2ccccc2)c([N+](=O)[O-])c1)c1ccc(O)cc1	90.6	-4.8	1.09	-1.0	-2.0	19.4
Cc1ccc(C(=O)OCC(=O)c2ccc(Cl)s2)s1	130.6*	-14.1	2.15	-2.0	2.9	-1.5
Cc1cc(/C(N)=N/OC(=O)c2cccc(Cl)c2)no1	nt	-21.2	nt	2.4	4.1	nt
ClCc1nnc(-c2cc3c(s2)CCCC3)o1	97.0	-6.3	1.46	2.5	-0.9	-19.5
CCOC(=O)c1ccc(N=c2scc(C)n2CC)cc1	124.5	-13.4	4.26*	-2.3	-8.6	89.5
CC(=O)Nc1sc2c(c1C#N)CCCC2	103.3	-9.2	1	-3.0	0.6	9.3
O=C1N/C(=C/c2ccc(N3CCOCC3)o2)C(=O)N1c1cccc(Cl)c1	129.5*	-12.7	1.62	0.1	5.2	-75.7
O=C(N/N=C\c1ccc(Cl)cc1)c1sccc1-n1cccc1	113.6	-13.5	1.46	-0.1	-2.2	2.8
SMILES	STAT1 activator	MDM2 E3 inh	NF-kB expr up	Wee1 stabilizer	p97 ATPase inh	APP 5'UTR act
CC1N(C)c2cc(NC(=O)c3ccco3)ccc2C1(C)C (stereo not drawn)	142.6*	-12.8	0.27	4.0	-3.9	112.9
CCCCOc1ccc(C(=O)Nc2cccc(C)n2)cc1	112.0	-56.8	3.97*	0.0	-3.8	110.6
CCN1CCN(Cc2nc3c(c(=O)n(C)c(=O)n3C)n2C(C)C(C)=O)CC1 (stereo not drawn)	98.0	30.5*	1.13	1.0	-6.0	-8.8
Cc1ccc(NC(=S)N(CCCN2CCC(C)CC2)Cc2ccco2)cc1C	96.2	-11.6	1.31	4.2	5.2	-4.9
Oc1oc(-c2ccco2)nc1C=Nc1ccccc1	117.7	-6.7	1.64	3.1	7.5	-4.5
CCOC(=O)C1=NN(c2ccccc2)C(=O)/C1=C\c1ccc(N(C)C)cc1	96.9	-11.7	0.99	-2.5	-2.0	-7.2
CCc1nn2cc(-c3ccccc3)nc2s1	70.2	-94.1	5.02*	-0.4	-8.2	152.8*
